As a reminder, the inhibition is the percentage by which the read-out fell short of the control. One may read the IC50 as the point on the concentration scale where inhibition reaches its midpoint.

For test [1], the target named is T1, Aldo-keto reductase family 1 member C3 (Homo sapiens) (UniProt P42330).
T1 sequence (whole entry): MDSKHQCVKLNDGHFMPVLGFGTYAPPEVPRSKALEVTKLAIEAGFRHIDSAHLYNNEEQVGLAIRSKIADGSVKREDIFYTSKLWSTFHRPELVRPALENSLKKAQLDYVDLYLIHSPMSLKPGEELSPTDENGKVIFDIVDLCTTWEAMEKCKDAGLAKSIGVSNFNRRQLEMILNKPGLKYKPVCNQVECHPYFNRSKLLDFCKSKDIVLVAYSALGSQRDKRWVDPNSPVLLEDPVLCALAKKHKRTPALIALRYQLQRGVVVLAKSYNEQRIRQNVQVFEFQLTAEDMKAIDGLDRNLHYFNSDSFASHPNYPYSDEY
Kind of test: Inhibition of human 17beta-HSD5 expressed in HEK293 cells assessed as enzyme-mediated transformation of [14C]-4-androstene-3,17-dione in to [14C]-testosterone at 0.3 uM after 18 hrs. The test is classed as cell-based. In a few lines:
(§1)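 Intact HEK-293 cells stably over-expressing human 17β-HSD5, in freshly changed culture medium. [14C]-4-androstene-3,17-dione is added at 100 nM with inhibitor from an ethanolic solution; controls get ethanol only. After 18 h the conversion to [14C]-T is measured.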

Test [2] concerns the target T1, Aldo-keto reductase family 1 member C3 (Homo sapiens). Put plainly: Inhibition of human 17beta-HSD5 expressed in HEK293 cells assessed as enzyme-mediated transformation of [14C]-4-androstene-3,17-dione in to [14C]-testosterone at 3 uM after 18 hrs. It is filed as cell-based. In a few lines: as §1
Test [3] deals with T2, Aldo-keto reductase family 1 member C3 (Homo sapiens, UniProt P42330).
T2 sequence (P42330 whole entry): T1 sequence (whole entry)
Put plainly: Inhibition of human 17beta-HSD5 expressed in HEK293 cells assessed as enzyme-mediated transformation of [14C]-4-androstene-3,17-dione in to [14C]-testosterone after 18 hrs. It is filed as cell-based. In a few lines: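 Intact HEK-293 cells stably over-expressing human 17β-HSD5, in fresh culture medium. [14C]-4-androstene-3,17-dione 0.1 μM with inhibitor added in ethanol (ethanol alone as control), 18 h.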

The test system of test [4] is ZR-75-1. Put plainly: Estrogenic activity in human ZR-75-1 cells expressing estrogen receptor assessed as estrogen-induced cell proliferation at 1 uM after 9 days relative to estrogen. The test is classed as functional. In a few lines: (§2)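 ZR-75-1 cells are resuspended in phenol red-free RPMI 1640 with 5% dextran-charcoal-treated FBS and seeded at 10,000 cells/well. After 3 days of adhesion, lactones from ethanol stocks are added alone or with E2 (0.1 nM). Cells grow 9 days at 37 °C in 5% CO2, with medium changed every 2–3 days. DNA is measured by DABA fluorescence; E2-induced growth is set to 100%.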

In test [5] the test system is ZR-75-1. Kind of test: Antiestrogenic activity in human ZR-75-1 cells expressing estrogen receptor assessed as inhibition of estrogen-induced cell proliferation at 0.03 uM after 9 days relative to estrogen. The test is classed as functional, cell-based. In a few lines: as §2
In test [6] the test system is ZR-75-1. Kind of test: Antiestrogenic activity in human ZR-75-1 cells expressing estrogen receptor assessed as inhibition of estrogen-induced cell proliferation at 1 uM after 9 days relative to estrogen. The test is classed as functional, cell-based. The procedure, abridged:
as §2

For test [7], the species on record is Mus musculus. Kind of test: Androgenic activity in mouse SC115 cells expressing androgen receptor assessed as DHT-induced cell proliferation at 0.1 uM after 10 days relative to DHT. It is filed as functional, cell-based. In a few lines:
(§3)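 SC115 Shionogi clone selected for DHT sensitivity, in MEM with 2% dextran-charcoal-treated FCS, seeded at 20,000 cells/well. After 24 h the medium is renewed and lactones added at 0.1 and 1, without DHT. Final ethanol is 0.01%. Cells are grown 10 days at 37 °C in 5% CO2, with medium changed every 3–4 days. DNA is measured by DABA fluorescence; DHT-stimulated growth is set to 100%.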

For test [8], the species on record is Mus musculus. Kind of test: Androgenic activity in mouse SC115 cells expressing androgen receptor assessed as DHT-induced cell proliferation at 1 uM after 10 days relative to DHT. It is filed as functional, cell-based. In a few lines: as §3
Test [9] has as its target T3, Androgen receptor (Rattus norvegicus) (UniProt P15207).
T3 sequence (whole entry): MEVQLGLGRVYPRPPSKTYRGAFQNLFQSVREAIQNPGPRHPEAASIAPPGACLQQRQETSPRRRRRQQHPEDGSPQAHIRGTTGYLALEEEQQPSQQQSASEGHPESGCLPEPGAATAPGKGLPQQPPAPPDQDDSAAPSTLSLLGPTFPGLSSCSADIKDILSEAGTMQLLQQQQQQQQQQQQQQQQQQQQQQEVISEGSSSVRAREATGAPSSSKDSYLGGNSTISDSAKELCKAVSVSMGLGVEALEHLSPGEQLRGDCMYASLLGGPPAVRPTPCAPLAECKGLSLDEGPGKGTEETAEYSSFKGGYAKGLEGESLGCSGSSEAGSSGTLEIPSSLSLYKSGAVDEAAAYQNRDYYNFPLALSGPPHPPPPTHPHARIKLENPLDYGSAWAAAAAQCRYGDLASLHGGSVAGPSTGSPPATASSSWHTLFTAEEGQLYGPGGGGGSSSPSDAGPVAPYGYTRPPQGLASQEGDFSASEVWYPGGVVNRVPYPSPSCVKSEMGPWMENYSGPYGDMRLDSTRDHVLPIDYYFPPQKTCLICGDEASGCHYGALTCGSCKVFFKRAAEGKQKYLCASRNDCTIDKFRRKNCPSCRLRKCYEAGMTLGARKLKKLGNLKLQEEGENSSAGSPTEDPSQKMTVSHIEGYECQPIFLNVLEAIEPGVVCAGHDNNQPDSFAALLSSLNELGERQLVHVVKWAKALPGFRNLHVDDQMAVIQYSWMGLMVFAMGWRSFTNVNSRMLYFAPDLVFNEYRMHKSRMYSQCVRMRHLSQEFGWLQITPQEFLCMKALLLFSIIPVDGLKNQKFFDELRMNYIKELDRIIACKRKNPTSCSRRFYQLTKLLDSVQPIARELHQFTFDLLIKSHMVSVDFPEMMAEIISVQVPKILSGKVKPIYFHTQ
Put plainly: Binding affinity to rat ventral prostate androgen receptor at 10 uM. The test is classed as tissue-based. Conditions: Prostate gland.

SMILES strings stand for the structures. Active and inactive are the calls of the source. The rule behind the calls is not given here.

`CC1(C)CC[C@@]2(CC[C@H]3[C@@H]4CCc5cc(O)ccc5[C@H]4CC[C@@]32C)OC1=O`: the inhibition in test [1] was determined as 86%; in [2], 94%. Further, in [3], the 50% inhibitory concentration (IC50) was 28 nM. In addition, the figures for the Activity (in the test on ZR-75-1 [4]; in test [9]) were 30% and 6%, respectively. In addition, the outcome with ZR-75-1 [5], in the test listed under Mus musculus [7] and in the test filed under Mus musculus [8] was inactive. Further, the outcome in the test on ZR-75-1 [6] was Active.
In the case of `CC1(C)CC[C@@]2(CC[C@H]3[C@@H]4CCc5ccccc5[C@H]4CC[C@@]32C)OC1=O`, the inhibition was found to be 94% in test [1] and 95% in test [2]. Further, the half-maximal inhibitory concentration (IC50) in [3] amounted to 2.9 nM. Besides, the Activity with ZR-75-1 [4] was determined as 50%. Besides, the outcome in the test with ZR-75-1 [5], with ZR-75-1 [6], in the test listed under Mus musculus [7] and in the test filed under Mus musculus [8] was inactive.

These data come from ChEMBL document CHEMBL1153852, “Steroidal lactones as inhibitors of 17beta-hydroxysteroid dehydrogenase type 5: chemical synthesis, enzyme inhibitory activity, and assessment of estrogenic and androgenic activities” (Eur J Med Chem, 2009).
